Columns and labels:
Human alphaherpesvirus 1 = test: Antiviral activity against HSV-1 replication was evaluated by ELISA; format: functional, organism-based
In short: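 HSV-1 strain S-148 ELISA following Prichard and Shipman. Drug concentrations applied to infected cultures; percent inhibition regressed linearly against log concentration and IC50 read from the regression line. Acyclovir as positive control. Most assays averaged over two or more experiments, but HSV-1 ELISAs were run once.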

HFF = test: Cytotoxicity against HFF cells, estimated by visual scoring of cells not affected by virus infection in the plaque reduction assay; format: functional, cell-based; conditions: Homo sapiens
In short: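 Uninfected areas of HFF monolayers in the HCMV plaque-reduction assay examined at 35-fold magnification. Drug-induced cytopathology scored 0–4 on the day plaques were stained and counted.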

L1210 [1] = test: In vitro cytotoxicity against growth rate of L1210 cell at 100 uM was evaluated.; format: functional, Mus musculus
In short: (§1)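 L1210 murine leukemia cells in Fischer's medium with 10% heat-inactivated horse serum (56 °C, 30 min), exposed to 100 μM compound. Cells counted at 0, 24, 48, 72 and 96 h. Growth rate taken as the slope of semilog cell number versus time, expressed as percent of untreated control.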

Human betaherpesvirus 5 [2] = test: Antiviral activity against Human Cytomegalovirus (HCMV) replication in a plaque reduction assay; format: functional, organism-based
In short: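 Towne strain HCMV (plaque-purified P0) on HFF monolayers in MEM(E) with 10% FBS. Inoculum ca. 100 PFU per 0.2 mL; compounds dissolved in the overlay medium; plaques counted after staining. IC50 from linear regression of percent inhibition against log concentration. Ganciclovir as positive control; two or more experiments averaged.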

KB [3] = test: Cytotoxic activity tested against exponentially growing KB cells, determined by staining method; format: functional, cell-based; conditions: Homo sapiens
In short: (§2)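 KB cells (human oral epidermoid carcinoma) kept in MEM(H) with 10% calf serum and tested while exponentially growing. Toxicity measured by a previously described staining method. IC50 from linear regression of percent inhibition against log drug concentration; two or more experiments averaged.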

L1210 [4] = test: Percent control against growth rate of L1210 cell at 100 micro M was evaluated.; format: functional, Mus musculus; in short: as §1
Human betaherpesvirus 5 [5] = test: Antiviral activity in Human Cytomegalovirus Viral infection was evaluated by ELISA method; format: functional, organism-based
In short: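 MRC-5 cells held overnight at 37 °C, then infected with Towne HCMV at moi 0.002 PFU/cell. After 1 h adsorption, up to 10 drug concentrations added in triplicate. Fixed with 95% EtOH after 6.5 days. Blocked, then mouse anti-HCMV monoclonal (1:400, 1 h) and peroxidase anti-mouse (1:1000, 2 h). Read at 450/570 nm, background subtracted; IC50 by log-linear regression.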

L1210 [6] = test: Inhibitory concentration required to decrease the growth rate of L1210 cells to one-half of the control rate.; format: functional, cell-based; conditions: Mus musculus
In short: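 L1210 cells in Fischer's medium with 10% heat-inactivated horse serum, counted at 0, 24, 48, 72 and 96 h across selected compound concentrations. Growth rate is the semilog slope as percent of control. IC50 is the concentration that halves the growth rate; '>' values give the highest concentration tested.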

L1210 [7] = test: In vitro cytotoxicity against growth rate of L1210 cell at 100 micro M was evaluated.; format: functional, Mus musculus; in short: as §1
KB [8] = test: Cytotoxic activity against exponentially growing KB cells was determined by a staining method; format: functional, cell-based; conditions: Homo sapiens; in short: as §2

SMILES | IC50 (Human alphaherpesvirus 1) [µM] | IC50 (HFF) [µM] | Control (L1210 [1]) [%] | IC50 (Human betaherpesvirus 5 [2]) [µM] | IC50 (KB [3]) [µM] | Control (L1210 [4]) [%] | IC50 (Human betaherpesvirus 5 [5]) [µM] | IC50 (L1210 [6]) [µM] | Control (L1210 [7]) [%] | IC50 (KB [8]) [µM]
N#Cc1cn(Cc2ccccc2)c2ncnc(N)c12 | 90 | > 100 | 60 | > 100 | > 100 | – | – | – | – | –
Cn1cc(C(N)=O)c2c(N)ncnc21 | > 100 | – | 89 | > 100 | > 100 | – | – | – | – | –
Cc1cccc(Cn2cc(C(=N)S)c3c(N)ncnc32)c1 | 15 | 66 | – | 0.25 | 30 | – | – | – | – | –
NC(=S)c1cn(COCCO)c2ncnc(N)c12 | 21 | > 100 | – | 8.8 | 115 | – | – | – | – | –
CCOCn1cc(C(N)=O)c2c(N)ncnc21 | > 100 | > 100 | – | > 100 | > 100 | 91 | – | – | – | –
NC(=S)c1cn([C@@H]2O[C@H](CO)[C@@H](O)[C@H]2O)c2ncnc(N)c12 | – | 0.2 | – | 0.2 | – | – | – | – | – | –
Cc1ccccc1Cn1cc(C#N)c2c(N)ncnc21 | > 100 | > 100 | – | 3.4 | > 100 | – | 32 | – | – | –
NC(=S)c1cn(Cc2ccccc2)c2ncnc(N)c12 | 7.4 | > 32 | 0 | 0.36 | 32 | – | 0.33 | 70 | – | –
COCCOCn1cc(C#N)c2c(N)ncnc21 | > 100 | > 100 | – | 90 | > 100 | – | – | – | 88 | –
Cn1cc(C#N)c2c(N)ncnc21 | > 100 | – | 87 | > 100 | > 100 | – | > 100 | – | – | –
NC(=S)c1cn(COCc2ccccc2)c2ncnc(N)c12 | 10 | > 100 | – | 2.6 | > 100 | – | 1.8 | 100 | 52 | –
NC(=O)c1cn(Cc2ccccc2)c2ncnc(N)c12 | 33 | > 32 | 0 | > 100 | 75 | – | – | 16 | – | –
Cc1ccccc1Cn1cc(C(=N)S)c2c(N)ncnc21 | 0.9 | 66 | – | 0.1 | > 17 | – | – | – | – | –
CCCn1cc(C#N)c2c(N)ncnc21 | > 100 | > 100 | 74 | 36 | > 100 | – | – | – | – | –
COCCOCn1cc(C(N)=S)c2c(N)ncnc21 | 85 | > 100 | – | 1 | 183 | – | 1.9 | – | 88 | –
CCOCn1cc(C#N)c2c(N)ncnc21 | > 100 | > 100 | – | > 100 | > 100 | – | – | – | 76 | –
C=CCn1cc(C#N)c2c(N)ncnc21 | > 100 | – | 75 | > 100 | > 100 | – | – | – | – | –
NC(=S)c1cn(COC(CO)CO)c2ncnc(N)c12 | > 100 | > 100 | – | 6.2 | > 100 | – | – | – | – | –
COc1ccc(Cn2cc(C#N)c3c(N)ncnc32)cc1 | > 100 | > 100 | – | > 100 | > 100 | – | – | – | – | –
Cc1ccc(Cn2cc(C#N)c3c(N)ncnc32)cc1 | > 100 | > 100 | 64 | > 100 | > 100 | – | – | – | – | –
CC(C)(C)c1ccc(Cn2cc(C#N)c3c(N)ncnc32)cc1 | > 100 | > 32 | – | 32 | 3 | – | – | – | – | –
C=CCn1cc(C(N)=O)c2c(N)ncnc21 | > 100 | – | 66 | > 100 | 100 | – | – | – | – | –

SMILES | IC50 (Human alphaherpesvirus 1) [µM] | IC50 (HFF) [µM] | Control (L1210 [1]) [%] | IC50 (Human betaherpesvirus 5 [2]) [µM] | IC50 (KB [3]) [µM] | Control (L1210 [4]) [%] | IC50 (Human betaherpesvirus 5 [5]) [µM] | IC50 (L1210 [6]) [µM] | Control (L1210 [7]) [%] | IC50 (KB [8]) [µM]
COc1ccc(Cn2cc(C(=N)S)c3c(N)ncnc32)cc1 | 4 | 66 | – | 0.5 | 28 | – | 0.5 | – | – | –
CCCn1cc(C(N)=O)c2c(N)ncnc21 | > 100 | – | 0 | > 100 | 100 | – | > 100 | 73 | – | –
N#Cc1c[nH]c2ncnc(N)c12 [TOYOCAMYCIN AGLYCONE] | > 100 | 10 | – | 3.9 | 18 | – | – | – | – | –
N#Cc1cn([C@@H]2O[C@H](CO)[C@@H](O)[C@H]2O)c2ncnc(N)c12 [TOYOCAMYCIN] | – | < 0.01 | – | – | 0.03 | – | – | – | – | –
Cc1cccc(Cn2cc(C(N)=O)c3c(N)ncnc32)c1 | > 100 | > 100 | – | > 100 | > 100 | – | – | – | – | –
COCCOCn1cc(C(N)=O)c2c(N)ncnc21 | > 100 | > 100 | – | > 100 | > 100 | – | – | – | 92 | –
Cc1ccc(Cn2cc(C(N)=O)c3c(N)ncnc32)cc1 | > 100 | > 100 | 2 | > 100 | > 100 | – | – | 20 | – | –
Cn1cc(C(=N)S)c2c(N)ncnc21 | 2.8 | – | 0 | 1.2 | 15 | – | – | 38 | – | –
NC(=S)c1c[nH]c2ncnc(N)c12 | 35 | > 32 | – | 1.6 | 25 | – | – | – | – | –
Cc1ccccc1Cn1cc(C(N)=O)c2c(N)ncnc21 | > 100 | > 100 | – | 15 | > 100 | – | – | – | – | –
CCOCn1cc(C(=N)S)c2c(N)ncnc21 | 40 | 66 | – | 2.7 | 68 | – | 7 | – | 111 | –
Cc1ccc(Cn2cc(C(=N)S)c3c(N)ncnc32)cc1 | 3.5 | 100 | 92 | 0.1 | 65 | – | 0.15 | > 10 | – | –
NC(=O)c1cn([C@@H]2O[C@H](CO)[C@@H](O)[C@H]2O)c2ncnc(N)c12 [SANGIVAMYCIN] | – | < 0.01 | – | – | 0.08 | – | – | – | – | –
CCCn1cc(C(=N)S)c2c(N)ncnc21 | 12 | 25 | 79 | 1.2 | 17 | – | – | – | – | –
NC(=O)c1cn(COCc2ccccc2)c2ncnc(N)c12 | > 100 | > 100 | – | > 100 | > 100 | – | – | 70 | 0 | –
CC(C)(C)c1ccc(Cn2cc(C(N)=O)c3c(N)ncnc32)cc1 | 50 | 100 | – | 28 | 0.9 | – | – | – | – | –
CC(C)(C)c1ccc(Cn2cc(C(=N)S)c3c(N)ncnc32)cc1 | 15 | > 100 | – | 1.5 | 7 | – | – | – | – | –
Cc1cccc(Cn2cc(C#N)c3c(N)ncnc32)c1 | > 100 | > 100 | – | > 100 | – | – | – | – | – | > 100
C=CCn1cc(C(N)=S)c2c(N)ncnc21 | 4.5 | – | 0 | 2.1 | 19 | – | – | 38 | – | –
COc1ccc(Cn2cc(C(N)=O)c3c(N)ncnc32)cc1 | 35 | > 32 | – | 13 | 47 | – | – | – | – | –
N#Cc1cn(COCc2ccccc2)c2ncnc(N)c12 | > 100 | > 100 | – | > 100 | > 100 | – | – | – | 83 | –
